# Test results as given in PMC6931396 (Journal of medicinal chemistry, 2019).
# What was measured:
# [1] = test system: TOPFlash luciferase reporter (three wild-type Tcf4 binding sites) in β-catenin activated HEK293 cells; assay: TOPFlash luciferase reporter assay; type: cell-based; settings: 24 h
# Summary of the method: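 HEK293 cells were co-transfected with FuGENE 6, using 45 ng TOPFlash or FOPFlash reporter plus 135 ng pcDNA3.1-β-catenin. Cells were grown 24 h in DMEM with 10% FBS at 37 °C, then treated with test compound at various concentrations. After 24 h, luciferase activity was read by a dual-luciferase system, normalized, and compared with DMSO-treated cells. Triplicate; unpaired two-tailed t-test.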
# [2] = unless converted into the ester form; previous study; cited from earlier work
# [3] = molecular target: T1, β-catenin/Tcf PPI (human β-catenin residues 138–781 / fluorescein-labeled human Tcf4 residues 7–51) (Homo sapiens, UniProt P35222); type: binding
# T1 sequence (P35222 138-781): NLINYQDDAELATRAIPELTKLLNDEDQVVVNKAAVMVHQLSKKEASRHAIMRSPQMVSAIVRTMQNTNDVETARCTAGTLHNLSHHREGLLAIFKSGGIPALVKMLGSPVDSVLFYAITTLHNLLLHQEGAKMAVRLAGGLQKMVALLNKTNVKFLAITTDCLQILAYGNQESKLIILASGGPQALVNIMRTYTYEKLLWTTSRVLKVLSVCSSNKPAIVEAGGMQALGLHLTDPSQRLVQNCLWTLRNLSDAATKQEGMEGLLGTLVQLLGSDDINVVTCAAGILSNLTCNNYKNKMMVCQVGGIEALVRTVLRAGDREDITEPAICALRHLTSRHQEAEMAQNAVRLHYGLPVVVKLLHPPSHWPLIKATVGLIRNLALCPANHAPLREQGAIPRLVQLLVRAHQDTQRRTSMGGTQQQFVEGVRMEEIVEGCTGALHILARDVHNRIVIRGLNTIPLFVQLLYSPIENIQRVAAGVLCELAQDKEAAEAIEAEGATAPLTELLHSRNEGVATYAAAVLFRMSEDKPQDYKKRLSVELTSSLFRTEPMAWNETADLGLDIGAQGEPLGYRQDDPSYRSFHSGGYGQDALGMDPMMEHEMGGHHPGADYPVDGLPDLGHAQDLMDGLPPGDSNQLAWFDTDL
# SW480 cells = assay: HPLC–MS based cell bioavailability assay; type: in vitro ADME; settings: for cell-bound concentration: 37 °C, 3 h incubation in 5 mL DMEM with 10% FBS, input concentration 25 μM
# [4] = test system: β-catenin/Tcf PPI in HCT116 cells; assay: Co-IP in HCT116 cells, β-catenin/Tcf; type: cell-based; settings: HCT116 cells treated 24 h
# [5] = test system: β-catenin/E-cadherin PPI in HCT116 cells; assay: Co-IP in HCT116 cells, β-catenin/E-cadherin; type: cell-based; settings: concentrations sufficient to disrupt β-catenin/Tcf PPI
# [6] = test system: β-catenin/APC PPI in HCT116 cells; assay: Co-IP in HCT116 cells, β-catenin/APC; type: cell-based; settings: concentrations sufficient to disrupt β-catenin/Tcf PPI
# TNBC MDA-MB-231 cells [7] = assay: Scratch wound healing assay; type: cell-based, human; settings: 10 μM, 10% serum, mitomycin 10 μg/mL, 14 h
# Summary of the method: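 Wounds were scraped with a sterile 200 µL pipette tip into ~70–80% confluent MDA-MB-231 monolayers. Cells were kept in DMEM with 10% FBS plus 10 µg/mL mitomycin to block proliferation, with test compound or vehicle (0.2% DMSO). Wounds were imaged immediately and at 14 h. […] Mean ± SD, n=3.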
# TNBC MDA-MB-231 cells [8] = assay: Matrigel invasion assay; type: cell-based, human; settings: 10 μM, 24 h
compound,measurement,setting,value
CCOC(=O)CC[C@H](NC(=O)[C@H](CC(=O)OCC)NC(=O)[C@H](Cc1ccc2ccccc2c1)NC(=O)c1cc2cc(OC)ccc2[nH]1)C(=O)OC [(Et)-15],TOPFlash luciferase activity,[1]; concentration of up to 200 μM,did not inhibit
COC(=O)[C@H](CCC(=O)O)NC(=O)[C@H](CC(=O)O)NC(=O)[C@H](Cc1ccc2ccccc2c1)NC(=O)Cc1cc2cc(Cl)ccc2[nH]1 [Compound 1],activity in cell-based assays,[2],almost inactive
COC(=O)[C@H](CCC(=O)O)NC(=O)[C@H](CC(=O)O)NC(=O)[C@H](Cc1ccc2ccccc2c1)NC(=O)Cc1c[nH]c2ccc(Cl)cc12 [Compound 2],inhibitory potency for β-catenin/Tcf PPI in words,[3],great loss of potency
COC(=O)[C@H](CCC(=O)O)NC(=O)[C@H](CC(=O)O)NC(=O)[C@H](Cc1ccc2ccccc2c1)NC(=O)Cc1c[nH]c2cc(Cl)ccc12 [Compound 3],inhibitory potency for β-catenin/Tcf PPI in words,[3],great loss of potency
COC(=O)[C@H](CCC(=O)O)NC(=O)[C@H](CC(=O)O)NC(=O)[C@H](Cc1ccc2ccccc2c1)NC(=O)c1cc2c(Cl)cc(Cl)cc2[nH]1 [Compound 19],potency improvement over 9,[3],~ 3 fold
"O=C(O)CC[C@H](NC(=O)[C@H](CC(=O)O)NC(=O)[C@H](Cc1ccc2ccccc2c1)NC(=O)c1cc2cc(Cl)ccc2[nH]1)C(=O)Nc1ccccc1 [Compound 21, (S)-4-((S)-3-Carboxy-2-((S)-2-(5-chloro-1H-indole-2-carboxamido)-3-(naphthalen-2-yl)propanamido)propanamido)-5-oxo-5-(phenylamino)pentanoic Acid]",potency improvement over 9,[3],3.4 fold
"O=C(O)CC[C@H](NC(=O)[C@H](Cc1nn[nH]n1)NC(=O)[C@H](Cc1ccc2ccccc2c1)NC(=O)c1cc2cc(Cl)ccc2[nH]1)C(=O)Nc1ccc(OC(F)(F)F)cc1 [Compound 53, (S)-4-((S)-2-((S)-2-(5-Chloro-1H-indole-2-carboxamido)-3-(naphthalen-2-yl)propanamido)-3-(2H-tetrazol-5-yl)propanamido)-5-oxo-5-((4-(trifluoromethoxy)phenyl)amino)pentanoic Acid]",cell-bound concentration,SW480 cells,0.17 nmol/million SW480 cells
"NC(=O)CC[C@H](NC(=O)[C@H](Cc1nn[nH]n1)NC(=O)[C@H](Cc1ccc2ccccc2c1)NC(=O)c1cc2cc(Cl)ccc2[nH]1)C(=O)Nc1ccc(OC(F)(F)F)cc1 [Compound 55, (S)-2-((S)-2-((S)-2-(5-Chloro-1H-indole-2-carboxamido)-3-(naphthalen-2-yl)propanamido)-3-(2H-tetrazol-5-yl)propanamido)-N^1-(4-(trifluoromethoxy)phenyl)pentanediamide]",TOPFlash luciferase activity,[1]; different concentrations,suppressed the TOPFlash luciferase activities in dose-dependent manners
"CCOC(=O)CC[C@H](NC(=O)[C@H](Cc1nn[nH]n1)NC(=O)[C@H](Cc1ccc2ccccc2c1)NC(=O)c1cc2cc(Cl)ccc2[nH]1)C(=O)Nc1ccc(OC(F)(F)F)cc1 [Compound 56, Ethyl (S)-4-((S)-2-((S)-2-(5-Chloro-1H-indole-2-carboxamido)-3-(naphthalen-2-yl)propanamido)-3-(2H-tetrazol-5-yl)-propanamido)-5-oxo-5-((4-(trifluoromethoxy)phenyl)amino)-pentanoate]",TOPFlash luciferase activity,[1]; different concentrations,suppressed the TOPFlash luciferase activities in dose-dependent manners
same,inhibition of β-catenin/Tcf PPI (co-IP),[4],dose-dependently inhibited
same,effect on β-catenin/E-cadherin PPI (co-IP),[5],had no effect
same,effect on β-catenin/APC PPI (co-IP),[6],had no effect
same,inhibition of TNBC cell migration,TNBC MDA-MB-231 cells [7],effectively inhibit
same,inhibition of TNBC cell invasion,TNBC MDA-MB-231 cells [8],effectively inhibit
same,cell-bound concentration,SW480 cells,1.4 nmol/million SW480 cells
same,transformation into 53,SW480 cells; 24 h incubation with SW480 cells in 5 mL DMEM with 10% FBS,did not transform into 53
